Wee1 stabilizer – human Wee1 degradation inhibition, primary screen | P30291 | AID 1321 | HeLa Luc-Wee1K328M stability, luciferase luminescence; 100% = proteasome inhibitor MG132 effect | reporter increase, % at 5 µM | 1.2% of 220,000 active;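 active = activation above the mean of all tested compounds plus 3 SD, set per screening run, cut at about 8.8% in these data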;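 also: cells exposed to compound for 20 h before luminescence read; 0% = DMSO alone and 100% = MG132 at 30 µM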
m-calpain inh – blocks pig calpain II enzyme activity; inhibition, % at 16 µM; purified calpain II, fluorogenic peptide substrate, 30 min; 0.37% of 220,000 active; AID 1236;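 active = inhibition above about 50%, limit read from the data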
RBBP9 inh – blocks human serine hydrolase RBBP9; AID 1515; inhibition, % at 7.94 µM; 0.2% of 220,000 active; O75884; recombinant RBBP9, FP-Rh probe fluorescence polarization;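 active = inhibition above the campaign mean of all tested compounds plus 3 SD, cut at about 14% in these data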;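 also: plate controls were DMSO wells with RBBP9 for no effect and wells lacking RBBP9 protein for full effect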
Target sequence (O75884 whole entry, looked up): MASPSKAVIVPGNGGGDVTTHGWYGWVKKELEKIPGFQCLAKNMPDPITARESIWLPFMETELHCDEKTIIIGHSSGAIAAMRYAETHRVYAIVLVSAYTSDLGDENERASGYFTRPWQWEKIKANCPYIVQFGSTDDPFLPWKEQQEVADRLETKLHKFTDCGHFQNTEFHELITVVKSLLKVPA
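Test system: recombinant human RBBP9. Quantity: 2.5 µM RBBP9 dispensing solution, before mixing. Detection: FP readout at 525/598 nm. Reagent: Serine-hydrolase probe FP-Rh, 375 nM pre-mixing. Measure: % inhibition. Control set: DMSO-treated enzyme wells and wells lacking RBBP9. Buffer or medium: Tris-NaCl-Pluronic buffer, pH 8.0. Times: preincubation 30 min plus labeling 45 min at 25 °C.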
TNF death inh – inhibitors of TNF-alpha induced necroptosis in Jurkat FADD-/- cells | AID 463075 | Jurkat FADD-/- TNF necroptosis rescue, ATP luminescence, 24 h; 0 = TNF only, 100 = no-TNF cells | 0.068% of 220,000 active | activation (protection from cell death), % at 10 µM;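 active = activation, meaning protection from cell death, of at least 50% relative to plate controls; inactive = activation below 50%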;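 also: necroptosis triggered by 40 ng/mL TNF-alpha added together with compound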
Pf gamet viab – inhibitors of late stage P. falciparum gametocyte viability; P. falciparum stage V gametocytes, ATP luminescence, 24 h; inhibition, % at 10.9 µM; 0.065% of 150,000 active; AID 743093;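 active = inhibition above the mean plus 3 SD of compounds within the control limits, set per campaign, cut at about 38% in these data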;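 also: 0% = DMSO wells and 100% = medium only without gametocytes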
zVAD death inh – blocks zVAD induced death of L929 cells | viability rescue, % at 10 µM | 0.38% of 220,000 active | L929 zVAD necroptosis rescue, ATP luminescence, 24 h; with zVAD 60 µM;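 active = activation, scaled between plate controls, above about 75%, limit read from the data; inactive = activation under that limit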;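 also: 0% = zVAD with DMSO and 100% = DMSO alone without zVAD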
An asterisk follows results filed as active; . = not tested or not shown. An excerpt weighted towards active compounds, which were near 2.1% of everything screened.

SMILES	Wee1 stabilizer	m-calpain inh	RBBP9 inh	TNF death inh	Pf gamet viab	zVAD death inh
Cc1ccc(-c2nc(N)sc2-c2ccc(C)cc2)cc1	-3.1	61.6*	6.9	-1.2	9.2	1.3
Cc1ccc(NC(=O)c2cc(-c3cccc(O)c3)on2)cc1C	-1.9	-14.1	-6.3	-1.6	.	2.4
O=C(Nc1ccccc1F)C1CCCN(S(=O)(=O)c2ccccc2)C1 (stereo not drawn)	-2.5	20.9	-6.0	1.2	-25.5	1.9
Cc1cc(F)ccc1S(=O)(=O)N1CCCOC1CNC(=O)C(=O)NCc1ccco1 (stereo not drawn)	9.1*	-14.8	-1.4	1.6	2.5	0.9
CC[C@]12C(=O)N(C)C[C@H]([C@@H]3C(=O)N(C)C(=O)[C@@H]31)N2C(=O)c1ccc(C)cc1	.	.	.	.	-0.7	.
NS(=O)(=O)c1ccc(N/C=C\C(=O)c2ccc(F)cc2)cc1	1.9	-28.6	3.8	-1.7	-0.8	0.6
CCCC(NC(=O)CCl)c1ccccc1 (stereo not drawn)	3.9	-8.6	-5.4	0.2	7.9	7.8
O=c1cc(C(F)(F)F)oc2c1ccc1ccccc12	1.7	-117.1	-3.9	-2.0	-3.5	-1.5
CC1(C)OC(=O)C(=CNc2cccc(O)c2)C(=O)O1	-2.0	-18.8	-2.7	-0.9	-11.1	-0.2
CC(C)C(=O)n1nc(-c2cccnc2)nc1NCc1ccc(F)cc1	-1.0	5.0	-3.0	3.3	5.3	30.2
O=C(Nc1nc2cc3c(cc2s1)OCCO3)c1cccc(N2C(=O)CCC2=O)c1	-0.7	-68.6	1.0	0.6	.	1.3
O=C(O)Cc1ccc(S(=O)(=O)Nc2ccccc2C(=O)O)cc1	-0.7	-2.1	5.0	0.5	-10.0	1.3
Cc1noc(C)c1COc1ccc(CC(=O)NCc2ccccc2)cc1	9.3*	3.5	1.5	-9.7	12.5	-1.5
Cc1[nH]n(-c2ccccc2)c(=O)c1/C=N/N(c1ccccc1)c1ccccc1	-1.1	-110.3	-0.5	0.2	-9.0	3.2
Cc1cc(C)c(/C=N/n2c(C)cc(C)c(C#N)c2=O)c(C)c1	-0.8	15.1	-7.4	-1.2	-13.6	0.3
O=[n+]1cc(-c2ccccc2)n([O-])c2c1CCC2	9.7*	-33.0	-8.3	0.7	-22.1	0.8
O=C(C(=O)N1CCN(c2ccccc2)CC1)c1c[nH]c2ccccc12	10.8*	21.5	11.3	2.0	9.2	1.2
Cc1cc(C)nc(SCCn2c(N3CCOCC3)nc3c2c(=O)[nH]c(=O)n3C)n1	-1.7	10.3	-13.1	-0.4	-8.8	1.4
Cc1cc(NC(=O)CSc2nc3cc(C(=O)NCCCOC(C)C)ccc3c(=O)n2Cc2ccco2)no1	-2.5	60.9*	-3.0	1.6	-34.2	3.3
CCCN1Cc2cccc(C(=O)NCc3ccc(C)cc3)c2C1=O	9.3*	12.6	0.2	0.2	3.8	1.0
O=C(C1COc2ccccc2O1)N1CCc2ccccc21 (stereo not drawn)	0.2	-50.5	-7.7	89.2*	.	2.4
CCOc1ccccc1Nc1nnc(Cc2ccccc2Cl)c(=O)[nH]1	4.5	63.2*	-8.5	0.0	-0.9	-0.1
Cc1cc(C)c(C(=O)COC(=O)CCNS(=O)(=O)c2c(Cl)cccc2Cl)cc1C	1.9	50.6*	-5.2	-0.7	11.0	-0.1
CN=C(Cc1ccccc1)C1=C(O)CC(C)(C)CC1=O	4.4	-11.8	-2.8	86.7*	-5.5	52.9
CC(NC(=O)c1ccccc1)c1ccc(F)cc1 (stereo not drawn)	0.0	62.2*	-4.0	5.3	13.1	.
SMILES	Wee1 stabilizer	m-calpain inh	RBBP9 inh	TNF death inh	Pf gamet viab	zVAD death inh
CC1(C)CC(=O)C(C=NCCN2CCN(C(=O)c3ccccc3)CC2)=C(O)C1	-1.0	-0.6	-7.4	0.1	-3.2	0.0
COc1cc(OC)cc(C(=O)NCCOC23CC4CC(CC(C4)C2)C3)c1	9.4*	17.4	-2.4	2.8	-4.7	56.7
CC(CCc1ccccc1)NC(=O)CSc1cccc[n+]1[O-] (stereo not drawn)	-1.2	53.2*	-3.9	1.1	-16.6	0.6
Cc1nn(Cc2c(F)c(F)c(F)c(F)c2F)c(C)c1NC(=O)c1c(-c2ccccc2)nn(-c2ccccc2)c1C	2.6	-32.9	-8.4	-4.5	.	-0.4
CC(C)CCN1CCN(CC#Cc2ccccc2)CC1CCO (stereo not drawn)	-2.8	-18.3	6.7	0.4	-6.0	0.1
O=C(Cn1cnc2ccccc2c1=O)Nc1nc2ccccc2s1	-1.1	-20.3	-7.4	1.7	-9.0	-0.1
CNC(=S)NNC(=O)c1ccccc1Cl	1.3	-1.3	-5.3	0.7	-11.2	0.6
Cc1ccccc1CNC(=O)C(=O)Nc1nccs1	-2.2	-17.4	-10.1	1.6	15.8	1.6
COc1ccc2cc(CCNC(=O)c3cccs3)c(=O)[nH]c2c1	9.5*	12.3	-5.6	-1.9	.	3.5
CCCCCCC(C)NC(=S)Nc1cc(S(=O)(=O)N(C)C)ccc1C (stereo not drawn)	0.6	2.6	-2.0	0.6	-35.4	0.3
COc1cc(OC)cc(-c2c(C#Cc3ccsc3)c3cc(-c4ccc5c(c4)OCCO5)ccc3n2C)c1	.	.	.	.	10.3	.
Cc1ccc(N2C(=S)SC3CS(=O)(=O)CC32)cc1 (stereo not drawn)	0.5	-31.1	2.3	1.4	38.2*	1.4
c1ccc(CSc2nnc(-c3ccco3)n2Cc2ccco2)cc1	2.3	-28.4	-10.0	-0.7	10.0	0.5
Cn1nnnc1SCC1=C(C(=O)O)N2C(=O)C(NC(=O)C3CC3c3ccccc3)C2SC1 (stereo not drawn)	10.6*	11.4	-2.1	-0.8	-60.0	-0.4
COc1ccc(Nc2ncnc3c2oc2ccccc23)cc1	10.3*	18.6	-10.2	-3.9	.	74.0
Brc1ccc(-c2nnc(-c3cccc(Br)c3)o2)cc1	10.4*	13.6	-5.5	-1.0	-2.6	-0.1
CC(C)c1nnc(N2C(=O)C(O)=C(C(=O)c3cccs3)C2c2ccccc2)s1 (stereo not drawn)	-0.4	25.5	-16.9	0.2	31.0	0.2
CCN(CC)/C(=N/S(=O)(=O)c1ccc(C)cc1)c1ccccc1	10.0*	-23.7	-1.8	0.4	.	0.3
O=C(CCCCCn1c(=O)[nH]c2ccsc2c1=O)N1CCN(C2CCCCC2)CC1	.	-19.6	.	0.4	.	0.9
O=C(NCc1ccc2c(c1)OCO2)C1CC(c2ccc(Cl)cc2)=NO1 (stereo not drawn)	8.8*	7.9	-2.5	-1.2	0.0	0.8
Nc1nonc1NC(=O)CSc1ncccc1C(=O)O	14.1*	-3.6	-3.5	-1.0	1.3	-0.2
COc1ccc(C(=O)NC(NC(=O)c2ccc(OC)c(OC)c2)c2ccccc2F)cc1OC	9.9*	-1.6	0.9	0.4	-0.3	.
CC(=O)Nc1cccc(-c2csc(Nc3ccc(C)cn3)n2)c1	7.6	-11.0	-2.4	-1.1	.	3.4
CCOc1ccccc1Cn1c(=O)sc2ccccc21	-4.5	51.0*	-4.2	1.3	-10.2	-0.1
O=C(NC(=S)NCCN1CCOCC1)c1ccc(Cl)cc1	1.8	31.5	-1.3	2.2	.	0.6
Cc1cc(C)n(-c2nc3c(c(=O)n(C)c(=O)n3C)n2Cc2cccc(Br)c2)n1	.	.	.	.	-6.2	.

Screening results as filed in PubChem.
